{
  "source": "ChEMBL document CHEMBL6092225",
  "about": "“Design, Synthesis, and Biological Evaluation of [1,2,5]Oxadiazolo[3,4-b]pyridin-7-ol as Mitochondrial Uncouplers for the Treatment of Obesity and Metabolic Dysfunction-Associated Steatohepatitis” (J Med Chem, 2024)",
  "key": {"[1]": {"experiment": "Induction of oxygen consumption rate in rat L6 cells measured for 90 mins by Seahorse assay", "assay_type": "functional, cell-based"}, "L6 [2]": {"system": "L6", "experiment": "(§1) Induction of oxygen consumption rate in rat L6 cells upto 200 uM measured for 90 mins by Seahorse assay relative to BAM15", "assay_type": "functional"}, "[3]": {"experiment": "as §1", "assay_type": "functional", "details": "1.5 h, up to 200 µM"}, "Mus musculus [4]": {"system": "Mus musculus", "experiment": "Anti-obesity activity in diet-induced Gubra-Amylin NASH C57BL/6 mouse model of MASH assessed as decrease in liver triglyceride level at 200 mg/kg, po for 4 weeks", "assay_type": "functional, organism-based", "in_short": "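GAN-diet male C57BL/6 mice dosed 200 mg/kg daily in food for 4 weeks. Liver harvested at end, frozen in liquid nitrogen, lipid extracted. Extract heated 10 min at 37 °C, then triglyceride measured by colorimetric assay and normalized to initial grams extracted.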"}, "[5]": {"experiment": "Toxicity in C57BL/6 mouse assessed as change in appetite at 30 to 1000 mg/kg, po measured for 24 hrs", "assay_type": "organism-based", "details": "in vivo, dose 30-1000 mg/kg", "in_short": "(§2)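 Male C57BL/6 mice, 9 weeks old, given vehicle or compound at 30, 100, 300 or 1000 mg/kg by single oral gavage. Monitored 24 h after dosing for core temperature by rectal probe, body weight and food intake. n = 3, mean ± SEM.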"}, "[6]": {"experiment": "Toxicity in C57BL/6 mouse assessed as change in body temperature at 30 to 1000 mg/kg, po measured for 24 hrs", "assay_type": "organism-based", "details": "in vivo, dose 30-1000 mg/kg", "in_short": "as §2"}, "Mus musculus [7]": {"system": "Mus musculus", "experiment": "Anti-obesity activity in diet-induced Gubra-Amylin NASH C57BL/6 mouse model of MASH assessed at 200 mg/kg, po for 4 weeks by EchoMRI analysis"}, "Mus musculus [8]": {"system": "Mus musculus", "experiment": "Anti-obesity activity in diet-induced Gubra-Amylin NASH C57BL/6 mouse model of MASH assessed as decrease in plasma ALT level at 200 mg/kg, po for 4 weeks", "assay_type": "functional, organism-based", "in_short": "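GAN-diet male C57BL/6 mice given compound admixed in diet at 200 mg/kg daily for 4 weeks. Terminal EDTA plasma taken by cardiac puncture under isoflurane. ALT activity measured by kit assay, samples diluted 1:8 in ALT assay buffer.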"}, "Mus musculus [9]": {"system": "Mus musculus", "experiment": "Anti-obesity activity in diet-induced Gubra-Amylin NASH C57BL/6 mouse model of MASH assessed as decrease in fat mass at 200 mg/kg, po for 4 weeks by EchoMRI analysis", "assay_type": "functional, organism-based", "in_short": "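Male C57BL/6 mice kept on GAN diet for 33 weeks, then fed GAN diet with or without compound admixed at 200 mg/kg daily for 4 weeks. Fat and lean mass measured weekly by EchoMRI.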"}, "[10]": {"experiment": "Induction of oxygen consumption rate in rat L6 cells assessed as increase in respiration at 10 uM measured for 90 mins in presence of BAM15 by Seahorse assay relative to control", "assay_type": "functional", "details": "1.5 h"}, "L6 [11]": {"system": "L6", "experiment": "Induction of oxygen consumption rate in rat L6 cells at 10 uM measured for 90 mins in presence of oligomycin by Seahorse assay", "assay_type": "functional, cell-based", "in_short": "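L6 myoblasts in unbuffered DMEM with pyruvate and glutamine (pH 7.4) on Seahorse XF. Mitochondrial stress test: oligomycin 1 µM or vehicle injected, then compound at 10 µM, then antimycin A 10 µM plus rotenone 1 µM at set times. n = 3 wells per condition, mean ± SEM.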"}, "Mus musculus [12]": {"system": "Mus musculus", "experiment": "Effect on liver mass in diet-induced Gubra-Amylin NASH C57BL/6 mouse model of MASH at 200 mg/kg, po for 4 weeks", "assay_type": "functional, organism-based", "in_short": "(§3)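 Male C57BL/6 mice, GAN diet from 5/6 weeks old for 33 weeks, then single-housed and stratified by baseline body weight and body composition. Fed GAN diet alone or GAN diet admixed with compound at 200 mg/kg for 4 weeks, fresh compound daily. Body weight and food intake measured daily, body composition weekly by EchoMRI, organs weighed at end.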"}, "[13]": {"experiment": "Toxicity in C57BL/6 mouse assessed as drug tolerance upto 1000 mg/kg, po measured for 24 hrs", "assay_type": "organism-based", "details": "in vivo", "in_short": "as §2"}, "Mus musculus [14]": {"system": "Mus musculus", "experiment": "Anti-obesity activity in diet-induced Gubra-Amylin NASH C57BL/6 mouse model of MASH assessed as decrease in NAFLD activity score at 200 mg/kg, po for 4 weeks", "assay_type": "functional, organism-based", "in_short": "as §3"}, "Mus musculus [15]": {"system": "Mus musculus", "experiment": "Effect on calorie intake in diet-induced Gubra-Amylin NASH C57BL/6 mouse model of MASH at 200 mg/kg, po", "assay_type": "functional, organism-based", "in_short": "as §3"}, "Mus musculus [16]": {"system": "Mus musculus", "experiment": "Effect on fibrosis stage of liver in diet-induced Gubra-Amylin NASH C57BL/6 mouse model of MASH at 200 mg/kg, po for 4 weeks", "assay_type": "functional, organism-based"}, "[17]": {"experiment": "Toxicity in C57BL/6 mouse assessed as change in body weight at 30 to 1000 mg/kg, po measured for 24 hrs", "assay_type": "organism-based", "details": "in vivo, dose 30-1000 mg/kg", "in_short": "as §2"}},
  "note": "Activity calls are given as the source filed them. No cut-off for these calls is given here.",
  "data": [
    {"smiles": "Oc1c(Nc2ccc(-c3cccc(Cl)c3Cl)cc2)cnc2nonc12", "values": [
      {"measurement": "EC50", "setting": "[1]", "result": "Not_active"},
      {"measurement": "Activity", "setting": "L6 [2]", "result": "inactive"}
    ]},
    {"smiles": "Oc1c(Nc2ccc(-c3cc(F)ccc3F)cc2)cnc2nonc12", "values": [
      {"measurement": "EC50", "setting": "[1]", "result": "Not_active"},
      {"measurement": "Activity", "setting": "L6 [2]", "result": "inactive"}
    ]},
    {"smiles": "Oc1c(Nc2ccc(-c3ccc(Cl)cc3)cc2)cnc2nonc12", "values": [
      {"measurement": "Activity", "setting": "[3]", "result": 57, "unit": "%"}
    ]},
    {"smiles": "Oc1c(Nc2ccc(-c3cccc(F)c3F)cc2)cnc2nonc12", "values": [
      {"measurement": "EC50", "setting": "[1]", "result": "Not_active"},
      {"measurement": "Activity", "setting": "L6 [2]", "result": "inactive"}
    ]},
    {"smiles": "Oc1c(Nc2ccc(-c3ccc(C(F)(F)F)cc3)cc2)cnc2nonc12", "values": [
      {"measurement": "EC50", "setting": "[1]", "result": "Not_active"},
      {"measurement": "Activity", "setting": "L6 [2]", "result": "inactive"}
    ]},
    {"smiles": "Oc1c(Nc2ccc(-c3ccc(F)c(F)c3)cc2)cnc2nonc12", "values": [
      {"measurement": "EC50", "setting": "[1]", "result": "Not_active"},
      {"measurement": "Activity", "setting": "L6 [2]", "result": "inactive"}
    ]},
    {"smiles": "CC(C)(C)Oc1ccc(Nc2cnc3nonc3c2O)cc1", "values": [
      {"measurement": "EC50", "setting": "[1]; read-out: EC50", "result": 6, "unit": "µM"},
      {"measurement": "Activity", "setting": "[3]", "result": 20, "unit": "%"}
    ]},
    {"smiles": "Oc1c(-c2ccc(-c3ccc(F)cc3)cc2)cnc2nonc12", "values": [
      {"measurement": "EC50", "setting": "[1]", "result": "Not_active"},
      {"measurement": "Activity", "setting": "L6 [2]", "result": "inactive"}
    ]},
    {"smiles": "Oc1c(Nc2ccc(F)nc2)cnc2nonc12", "values": [
      {"measurement": "EC50", "setting": "[1]", "result": "Not_active"},
      {"measurement": "Activity", "setting": "L6 [2]", "result": "inactive"}
    ]},
    {"smiles": "CC(=O)c1ccc(Nc2cnc3nonc3c2O)cc1", "values": [
      {"measurement": "EC50", "setting": "[1]", "result": "Not_active"},
      {"measurement": "Activity", "setting": "L6 [2]", "result": "inactive"}
    ]},
    {"smiles": "CC1(C)c2ccccc2-c2ccc(Nc3cnc4nonc4c3O)cc21", "values": [
      {"measurement": "EC50", "setting": "[1]", "result": "Not_active"},
      {"measurement": "Activity", "setting": "L6 [2]", "result": "inactive"}
    ]},
    {"smiles": "Oc1c(Nc2ccc(C(F)(F)F)nc2)cnc2nonc12", "values": [
      {"measurement": "EC50", "setting": "[1]", "result": "Not_active"},
      {"measurement": "Activity", "setting": "L6 [2]", "result": "inactive"}
    ]},
    {"smiles": "Oc1c(Nc2ccc(-c3cccc(Cl)c3)cc2)cnc2nonc12", "values": [
      {"measurement": "Activity", "setting": "Mus musculus [4]", "result": "Active"},
      {"measurement": "Activity", "setting": "[5]", "result": "Non-toxic"},
      {"measurement": "Activity", "setting": "[6]", "result": "Non-toxic"},
      {"measurement": "Activity", "setting": "Mus musculus [7]", "result": "Active"},
      {"measurement": "Activity", "setting": "Mus musculus [8]", "result": "Active"},
      {"measurement": "Activity", "setting": "Mus musculus [9]", "result": "Active; Activity Of Drug Indicates Improved Body Composition"},
      {"measurement": "Activity", "setting": "[10]", "result": 300, "unit": "%"},
      {"measurement": "Activity", "setting": "L6 [11]", "result": "Active; Action Of Drug Suggests Proton Transport Into Matrix Independent Of Atp Synthase; Activity Of Drug Requires Electron Transport Chain Activity"},
      {"measurement": "Activity", "setting": "Mus musculus [12]", "result": "Not active; No Significant Change In Liver Mass Was Observed But Showed Improvements In Fatty Liver Disease Phenotypes"},
      {"measurement": "Activity", "setting": "[13]", "result": "Non-toxic"},
      {"measurement": "Activity", "setting": "Mus musculus [14]", "result": "Active; The Occurence Is Due To Decreased Hepatic Steatosis"},
      {"measurement": "Activity", "setting": "Mus musculus [15]", "result": "inactive"},
      {"measurement": "Activity", "setting": "Mus musculus [16]", "result": "inactive"},
      {"measurement": "Activity", "setting": "[17]", "result": "Non-toxic"}
    ]},
    {"smiles": "Oc1c(Nc2cccc(-c3ccccc3)c2)cnc2nonc12", "values": [
      {"measurement": "EC50", "setting": "[1]; read-out: EC50", "result": 6, "unit": "µM"},
      {"measurement": "Activity", "setting": "[3]", "result": 20, "unit": "%"}
    ]},
    {"smiles": "Oc1c(Nc2ccc(-c3ccc(F)cc3)cc2)cnc2nonc12", "values": [
      {"measurement": "Activity", "setting": "[3]", "result": 60, "unit": "%"}
    ]},
    {"smiles": "Oc1c(Nc2ccccc2-c2ccccc2)cnc2nonc12", "values": [
      {"measurement": "EC50", "setting": "[1]", "result": "Not_active"},
      {"measurement": "Activity", "setting": "L6 [2]", "result": "inactive"}
    ]},
    {"smiles": "Oc1c(Nc2ccc(-c3ccccc3F)cc2)cnc2nonc12", "values": [
      {"measurement": "EC50", "setting": "[1]", "result": "Not_active"},
      {"measurement": "Activity", "setting": "L6 [2]", "result": "inactive"}
    ]},
    {"smiles": "CCCCc1ccc(Nc2cnc3nonc3c2O)cc1", "values": [
      {"measurement": "EC50", "setting": "[1]; read-out: EC50", "result": 1, "unit": "µM"}
    ]},
    {"smiles": "N#Cc1ccc(Nc2cnc3nonc3c2O)cc1", "values": [
      {"measurement": "EC50", "setting": "[1]", "result": "Not_active"},
      {"measurement": "Activity", "setting": "L6 [2]", "result": "inactive"}
    ]}
  ]
}
